Reference: article PMC7953034 (Journal of Pesticide Science, 2021)
Where two headings read alike, the source gives them in different places.

Key:
[1] = target: T1, DmNobo (Drosophila melanogaster, UniProt Q7JYX0); conditions: crystal structure PDB ID: 6KEP; cited from earlier work
[2] = target: T1, DmNobo; test: Crystal structures of DmNobo complexed with inhibitors; conditions: for # of bound molecules in the H-site: crystal structure of DmNobo complex; for Conformational change of Phe39: apo vs compound-bound; for GSH requirement for binding: crystals soaked with or without GSH; for GS-conjugation: observed in crystal structure with GSH
In short: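 DmNobo was expressed in E. coli BL21(DE3) from a pCold III construct and purified by GSH affinity and size-exclusion chromatography. Crystals were grown over 34% (v/v) PPG400, 80 mM Bis-Tris pH 6.4. They were soaked 2 days in 42.5% PPG400, 100 mM Bis-Tris pH 6.4 with 30 mM test compound, ±10 mM GSH, then flash-frozen. Synchrotron data were phased by molecular replacement using apo DmNobo. Contacts were defined as ≤4.0 Å.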

[3] = target: T1, DmNobo; test: GST activity inhibition assay; type: biochemical
In short: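 Recombinant DmNobo from E. coli was used. Test compounds were serially diluted two-fold in DMSO (stock series from 2.5 mM down), then premixed with enzyme and GSH before 3,4-DNADCF was added. The final mix was 100 mM sodium phosphate pH 6.5, 25 ng·mL⁻¹ DmNobo, 1 mM GSH, 0.005% Tween 20 and 1 µM substrate. Fluorescence of the conjugate (ex 485/em 538 nm) was read every 30 s for 3 min. Relative activity was activity with/without compound; IC50 was taken from duplicate assays, with SD.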

T1 sequence (Q7JYX0 whole entry): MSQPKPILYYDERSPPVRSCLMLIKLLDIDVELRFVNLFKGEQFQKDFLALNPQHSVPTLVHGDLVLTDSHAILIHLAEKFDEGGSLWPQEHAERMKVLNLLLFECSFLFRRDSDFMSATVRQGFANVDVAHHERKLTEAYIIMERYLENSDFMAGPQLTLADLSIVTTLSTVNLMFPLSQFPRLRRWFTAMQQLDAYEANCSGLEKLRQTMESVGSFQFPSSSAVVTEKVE

# of bound molecules in the H-site [2] | Conformational change of Phe39 ([2]; crystal structure) | GSH requirement for binding [2] | GS-conjugation [2] | IC50 [3] [µM] | Different conformations of the inhibitor in subunits A and B ([2]; crystal structure) | Compound | # of bound molecules in the H-site [1] | inhibitory activity against DmNobo (in words) ([3]; GSH-conjugation activity, 3,4-DNADCF)
 |  |  |  |  |  | C[C@]12CC[C@@H]3c4ccc(O)cc4CC[C@H]3[C@@H]1CC[C@@H]2O [17β-Estradiol, 17β-estradiol] | 1 | 
1 | YES | GSH-dependent and YES | YES | 6.72 ± 1.48 |  | COc1cccc(C2=NC(C)(C)NC(c3cc(Br)ccc3O)C2)c1 (stereo not drawn) [TDP011, 4-bromo-2-[4-(3-methoxyphenyl)-2,2-dimethyl-5,6-dihydro-1H-pyrimidin-6-yl]phenol] |  | 
1 | YES | GSH-dependent and YES | YES | 3.1 ± 0.77 |  | O=C1CS(=O)(=O)N(Cc2ccc(F)cc2)c2ccsc21 [TDP012, 1-(4-fluorobenzyl)-1H-thieno[3,2-c][1,2]thiazin-4(3H)-one 2,2-dioxide] |  | 
1 | YES |  |  | 8.94 ± 1.65 | YES | Cc1ccc(C(C)(C)C)cc1S(=O)(=O)Nc1ccccc1C(=O)O [TDP013, 2-(5-tert-butyl-2-methyl-benzenesulfonylamino)-benzoic acid] |  | 
2 | YES | GSH-dependent and YES | YES | 3.32 ± 0.81 |  | Nc1ccc(N2CCc3sccc3C2)nc1 [TDP015, 6-(6,7-dihydrothieno[3,2-c]pyridin-5(4H)-yl)-3-pyridinamine] |  | 
1 |  |  | YES | > 1000 |  | CC1(C)CC(=O)CC(=O)C1 [TDP045, 5,5-dimethyl-1,3-cyclohexanedione] |  | did not exhibit a strong inhibitory activity
